EC50 and CC50 data for twelve molecules are collected here from ChEMBL document CHEMBL3826964, “Structure-based design and synthesis of triazole-based macrocyclic inhibitors of norovirus protease: Structural, biochemical, spectroscopic, and antiviral studies” (Eur J Med Chem, 2016).

pEC50: −log10 of the molar value.

One series relates to Norovirus. The series is described as follows: Antiviral activity against HG23 cells harboring Norovirus replicon assessed as decrease in viral RNA level measured after 48 hrs by qRT-PCR analysis. The following applies: HG23, 48 h. It is filed as functional, cell-based. The procedure, abridged: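 One-day-old HG23 cells (Norwalk virus replicon-bearing) exposed to 1.0–100 μM compound for 48 h; total RNA extracted and norovirus RNA quantified by qRT-PCR, normalized to β-actin. Percent reduction versus mock-treated cells used to calculate EC50; at least two independent experiments.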

Series [1] in a line: Cytotoxicity against human HG23 cells after 72 hrs by CytoTox-96 non-radioactive cytotoxicity assay. It is filed as cell-based. The following applies: hg23, 72 h.

With `CC(C)C[C@@H]1NC(=O)[C@@H](NC(=O)OCc2ccccc2)Cc2cn(nn2)CCCCCNC(=O)CC[C@@H](C=O)NC1=O`, the pEC50 with Norovirus is 5.21. The CC50 in series [1] was greater than 100 µM.
For `CC(C)C[C@@H]1NC(=O)[C@@H](NC(=O)OCc2ccccc2)Cc2cn(nn2)CCCCNC(=O)CC[C@@H](C=O)NC1=O`, in that order: 4.33 and greater than 100 µM.
The matching figures for `O=C[C@@H]1CCC(=O)NCCn2cc(nn2)C[C@H](NC(=O)OCc2ccccc2)C(=O)N[C@@H](CC2CCCCC2)C(=O)N1`: 4.59 and greater than 100 µM.
On to `CC(C)C[C@@H]1NC(=O)[C@@H](NC(=O)OCc2ccccc2)Cc2cn(nn2)CCCCCCNC(=O)CC[C@@H](C=O)NC1=O`, for which the pEC50 in the series on Norovirus is 4.38. The CC50 in series [1] is greater than 100 µM.
For `O=C[C@@H]1CCC(=O)NCCCn2cc(nn2)C[C@H](NC(=O)OCc2ccccc2)C(=O)N[C@@H](CC2CCCCC2)C(=O)N1`, in that order: 4.79 and greater than 100 µM.
For `O=C[C@@H]1CCC(=O)NCCCCn2cc(nn2)C[C@H](NC(=O)OCc2ccccc2)C(=O)N[C@@H](CC2CCCCC2)C(=O)N1`, in that order: 4.52 and greater than 100 µM.
The matching figures for `O=C[C@@H]1CCC(=O)NCCCCCCn2cc(nn2)C[C@H](NC(=O)OCc2ccccc2)C(=O)N[C@@H](CC2CCCCC2)C(=O)N1`: 4.05 and greater than 100 µM.
Turning to `O=C[C@@H]1CCC(=O)NCCCCCn2cc(nn2)C[C@H](NC(=O)OCc2ccccc2)C(=O)N[C@@H](CC2CCCCC2)C(=O)N1`, the pEC50 with Norovirus is 5.42. In addition, the CC50 in series [1] is greater than 100 µM.
Turning to `CC(C)C[C@@H]1NC(=O)[C@@H](NC(=O)OCc2ccccc2)CCCn2cc(nn2)CNC(=O)CC[C@@H](C=O)NC1=O`, the negative logarithm of the EC50 (pEC50) in the series with Norovirus is 5.07.
`O=C[C@@H]1CCC(=O)NCCCCCCn2cc(nn2)C[C@H](NC(=O)OCc2ccccc2)C(=O)N[C@@H](Cc2ccccc2)C(=O)N1`: in the series with Norovirus, the pEC50 was 4.53. The CC50 in series [1] is greater than 100 µM.
For `CC(C)C[C@@H]1NC(=O)[C@@H](NC(=O)OCc2ccccc2)Cc2cn(nn2)CCNC(=O)CC[C@@H](C=O)NC1=O`, in that order: 4.27 and greater than 100 µM.
For `CC(C)C[C@@H]1NC(=O)[C@@H](NC(=O)OCc2ccccc2)Cc2cn(nn2)CCCNC(=O)CC[C@@H](C=O)NC1=O`, in that order: 4.09 and greater than 100 µM.

As a reminder, the pEC50 is the EC50 on a negative log10 scale, so that one unit is a factor of ten. By CC50 is commonly meant the concentration at which the toxic effect on the cells reaches its halfway point.
